Screens deposited in PubChem by several laboratories.
This is a sample that favours compounds with a hit; in the whole collection about 1.5% have one here.
CSN inh: inhibitors of CSN-mediated cullin deneddylation, primary screen, biochemical, fluorescence polarization, uHTS | Purified CSN, SCF-Nedd8-OG deneddylation | inhibition, % at 12.5 µM | 360,000 tested, 0.38% active | AID 651999, 2013;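 active = pattern-corrected inhibition above about 35%, with an unprinted fluorescence ratio check between 0.5 and 1.5, limit read from the data, passing the limit was not always enough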;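 also: 0% = enzyme with substrate and 100% = substrate without enzyme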
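Assay system: HEK293T-derived human Csn5 enzyme; quantity: 0.24 nM enzyme; medium: Tris/NaCl/DTT buffer, pH 7.5; also added: substrate SCFSkp2-Nedd8OG, 10 nM; doses: 12.5 µM compound; schedule: 90 min reaction at room temperature; signal: FP; read-out: % inhibition of substrate cleavage by Csn5; benchmarks: substrate-only high control, full reaction low control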
HNF4A DNA FP: change in binding of human HNF4A to DNA, primary screen, biochemical, fluorescence polarization, FITC-DNA; Hepatocyte nuclear factor 4-alpha (Homo sapiens), P41235; 1 h; activity change, % at 10 µM; 360,000 tested, 0.3% active; in the data active = activity change above about 30%, passing the limit was not always enough
Target sequence (P41235 whole entry, looked up): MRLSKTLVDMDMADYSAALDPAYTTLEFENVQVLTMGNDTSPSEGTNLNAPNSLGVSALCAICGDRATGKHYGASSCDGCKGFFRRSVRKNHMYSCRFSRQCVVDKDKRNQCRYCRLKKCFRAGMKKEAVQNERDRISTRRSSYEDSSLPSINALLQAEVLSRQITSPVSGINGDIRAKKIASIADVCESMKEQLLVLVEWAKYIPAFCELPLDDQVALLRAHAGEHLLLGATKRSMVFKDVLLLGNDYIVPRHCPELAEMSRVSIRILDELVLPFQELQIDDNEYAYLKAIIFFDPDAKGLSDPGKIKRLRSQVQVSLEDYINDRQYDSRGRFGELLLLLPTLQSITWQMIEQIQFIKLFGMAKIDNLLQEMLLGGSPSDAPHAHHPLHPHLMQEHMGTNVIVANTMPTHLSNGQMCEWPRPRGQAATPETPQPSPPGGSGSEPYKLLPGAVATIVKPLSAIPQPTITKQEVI
TPT1 inhibitor: Candida albicans TPT1 enzyme inhibitors, primary screen, biochemical, fluorescence polarization | inhibition, % at 5 µM | tRNA 2'-phosphotransferase TPT1 (Candida albicans SC5314) | recombinant caTPT1, FP RNA substrate dephosphorylation | 300,000 tested, 0.81% active | AID 1962, 2009;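 active = inhibition above the mean of all tested compounds plus 3 SD, set per screening campaign, cut at about 24% in these data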;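 also: plate controls were DMSO alone for no effect and ferristatin control at 100 nM for full effect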
Rpn11 inh: Rpn11 (PSMD14) deubiquitinase inhibitors, primary screen, biochemical, fluorescence polarization, uHTS | human 26S proteasome, Ub4-pepOG fluorescence polarization; 20S core pre-blocked with epoxomicin | calls only at 20 µM | 360,000 tested, 0.59% active | AID 588493, 2011 | 26S proteasome non-ATPase regulatory subunit 14 (Homo sapiens), O00487;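 active = inhibition at 20 µM, scaled to each plate's controls, above about 33%, limit read from the data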
Rpn11 confirm: Rpn11 (PSMD14) deubiquitinase inhibitors, confirmation, biochemical, fluorescence polarization, single concentration | shares compounds with Rpn11 inh | purified human 26S proteasome, Ub4-pepOG fluorescence polarization; proteasome pretreated with epoxomicin | inhibition, % at 20 µM | 1,900 tested, 29% active | AID 602318, 2012
MMP-2 inh: MMP-2 enzyme inhibition, confirmation, counter-screen for RPN11 inhibitor project, biochemical, fluorescence, single concentration; 1,900 tested, 4% active; AID 602330, 2012; inhibition, % at 20 µM; recombinant MMP-2, FRET peptide cleavage fluorescence; shares compounds with Rpn11 inh;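 also: human MMP-2 activated beforehand with APMA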
Thrombin FP: bovine thrombin protease inhibition, confirmation, counter-screen for Rpn11 inhibitor project, biochemical, fluorescence polarization, single concentration | shares compounds with Rpn11 inh | bovine thrombin cleavage of Ub4-pepOG | inhibition, % at 20 µM | 1,900 tested, 13% active | AID 602333, 2012;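 active = mean inhibition at least 40% at 20 µM, or signal 3 deviations below plate average, so some actives read negative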;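 also: plate controls were thrombin with DMSO for no effect and buffer wells lacking thrombin for full effect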
Numbers without * were called inactive; i = inactive; / = no result shown; + = active, no number. Rule as the data show it, unless noted: active = inhibition above about 40%; inactive = the rest.

SMILES	CSN inh	HNF4A DNA FP	TPT1 inhibitor	Rpn11 inh	Rpn11 confirm	MMP-2 inh	Thrombin FP
CCCN(Cc1nnc(-c2cccs2)o1)C(=O)CN1C(=O)NC2(CCCCC2)C1=O	-4	1	/	i	/	/	/
O=C(Nc1cccc2nsnc12)c1ccc(-c2ccc(Br)cc2)o1	21	19	13	+	12	-21	-5
CCN1CCc2nc(NC(=O)C(c3ccccc3)c3ccccc3)sc2C1	5	6	19	+	10	-19	-3
O=[N+]([O-])c1ccc(/C=N/Nc2ccccn2)cc1	11	16	14	+	19	-35	-3
S=C(NCc1ccc(Cl)cc1)Nc1ccncc1	-3	-3	-3	i	/	/	/
CC(C)Cc1cc(-c2ccco2)c(C#N)c(N)n1	19	6	-4	+	-6	-9	-6
COc1cc(/C=C2/C(=N)N3C(=NC2=O)SN=C3S(=O)(=O)C(C)C)ccc1OC(=O)c1ccco1	19	35	9	+	25	-15	13
CCCC[C@@H]1C=C(C(=O)O)[C@H](c2ccc(C#N)cc2)N1S(=O)(=O)c1ccc(C)cc1	-2	0	/	i	/	/	/
Cc1cc(SCc2ccc(Cl)cc2Cl)nc(=O)[nH]1	10	12	11	+	37	-9	30
COc1cc2oc3ccccc3c2cc1N(CC(=O)N(C)C)S(=O)(=O)c1ccccc1	6	-3	-1	+	-1	20	-14
CCCC1=[N+](CC(C)=O)CCn2c(C)ccc21	0	0	-3	i	/	/	/
N#CC1=C(N)OC2=C(C(=O)CCC2)C1c1ccccc1 (centres undefined)	-5	8	0	i	/	/	/
O=C1Nc2ccccc2Oc2cc([N+](=O)[O-])ccc21	1	-3	12	i	/	/	/
Cc1cccc(NC(=O)c2sc3nc(-c4ccccc4)cn3c2C)n1	15	15	18	+	9	-29	-7
CNC(=O)C(=O)NCC1OCCN1S(=O)(=O)c1ccc([N+](=O)[O-])cc1 (centres undefined)	-10	1	0	i	/	/	/
O=C(O)CN1C(=O)/C(=C\c2cn(-c3ccccc3)nc2-c2ccccc2)SC1=S	0	-2	1	i	/	/	/
CCOc1ccccc1C1N=C(c2ccc(OC)cc2)CC(c2ccccc2O)N1 (centres undefined)	5	2	0	+	-13	-46	-4
CCn1c(CCNC(=O)c2ccc(C)cc2)n[nH]c1=S	1	0	-1	i	/	/	/
Cc1ccsc1/C=C1\Oc2cc(O)ccc2C1=O	-41	-48	/	i	/	/	/
O=C(CCC(=O)c1cccs1)OCC(=O)N1CCN(C(=O)c2ccco2)CC1	1	35*	-5	+	-4	-20	-8
COc1ccc(N2CCN(Cc3nc4scc(-c5cccs5)c4c(=O)[nH]3)CC2)cc1	18	12	6	+	8	17	-11
S=c1[nH]ncn1/N=C/c1ccc(Br)cc1	3	0	-4	i	/	/	/
COC(=O)[C@@]12C[C@@H](CC(=O)NCCCCc3ccccc3)C(=O)N(Cc3ccc4c(c3)OCO4)C1=CCC(C)(C)C2	-3	1	/	/	/	/	/
Cc1cc(C(F)(F)F)c(C#N)c(SCC(=O)Nc2nc3cc(Br)ccc3s2)n1	11	3	15	+	30	7	-13
CN=Cc1sc2ccccc2c1O	0	-4	0	i	/	/	/
SMILES	CSN inh	HNF4A DNA FP	TPT1 inhibitor	Rpn11 inh	Rpn11 confirm	MMP-2 inh	Thrombin FP
Cc1cc(Cl)ccc1Oc1ccccc1C(=O)CC#N	-9	-3	4	+	28	22	25
O=C(CCCN1C(=O)/C(=C\c2cccs2)SC1=S)NNC(=O)c1cccnc1	-5	12	3	+	3	13	-2
O=C(c1ccco1)N1CCN(c2ncnc3c(-c4ccccc4)nsc23)CC1	5	-27	-2	+	5	-6	-4
CCOc1ccc(CN(C)C(=O)Cc2c[nH]c3ccccc23)cc1	-2	-1	/	i	/	/	/
CC(C)CCOc1ccc(/C=N/N2C(=O)CSC2=S)cc1	4	0	3	+	-11	32	-9
CCOC(=O)N1CCN(C(C(=O)NC2CCCC2)c2ccco2)CC1 (centres undefined)	-1	0	/	/	/	/	/
Cc1csc(SCC(=O)NC(=O)NCc2ccccc2)n1	0	-1	-2	+	-10	15	6
Brc1ccc(-c2nnc3ccc(N4CCN(c5ccccc5)CC4)nn23)cc1	6	1	0	+	-5	-28	-16
COc1ccc(OCCNC(=O)c2ccc(C)cc2)cc1	3	-1	-1	+	-16	3	-26
Cc1cc(Br)ccc1NC(=O)CN(C)C(=O)c1ccccc1OCc1c(C)noc1C	1	-1	/	i	/	/	/
CC(=O)c1c(C)[nH]c(C(=O)CSc2nc3ccccc3c(=O)n2CCCN2CCOCC2)c1C	1	-2	3	i	/	/	/
COc1ccccc1CC(=O)Nc1ccon1	6	2	-2	i	/	/	/
Cc1cccc(NC(=S)N/N=C/c2ccc([N+](=O)[O-])s2)c1	17	10	22	+	2	36	-13
N#Cc1cc(C#N)c(SCC(=O)N2CC(=O)Nc3ccccc32)nc1N	10	11	/	+	28	-57	23
COc1cc(/C=C2\SC(=S)N(N(C)c3ccccc3)C2=O)ccc1O	19	13	13	+	6	-16	9
CCC(C)N1C(=O)S/C(=C/c2ccc(N3CCOCC3)cc2C)C1=O (centres undefined)	2	3	19	i	/	/	/
